These results are taken from ChEMBL document CHEMBL1926556, “Synthesis and biological activities of 2-[(heteroaryl)methyl]imidazolines” (Bioorg Med Chem, 2012).

The source made the active and inactive calls. No cut-off for these calls is given here.

The term Ki denotes the dissociation constant of the complex between target and ligand, obtained from inhibition or displacement. A higher Ki goes with a looser hold on the target. In general, IC50 refers to the concentration at which inhibition is half-maximal. What is called Emax is the greatest response seen or fitted, relative to the assay's reference.

For assay [1], the target named is T1, Adrenergic receptor alpha-1 (Rattus norvegicus, UniProt P15823+P23944+P43140).
T1 sequence (P15823 whole entry): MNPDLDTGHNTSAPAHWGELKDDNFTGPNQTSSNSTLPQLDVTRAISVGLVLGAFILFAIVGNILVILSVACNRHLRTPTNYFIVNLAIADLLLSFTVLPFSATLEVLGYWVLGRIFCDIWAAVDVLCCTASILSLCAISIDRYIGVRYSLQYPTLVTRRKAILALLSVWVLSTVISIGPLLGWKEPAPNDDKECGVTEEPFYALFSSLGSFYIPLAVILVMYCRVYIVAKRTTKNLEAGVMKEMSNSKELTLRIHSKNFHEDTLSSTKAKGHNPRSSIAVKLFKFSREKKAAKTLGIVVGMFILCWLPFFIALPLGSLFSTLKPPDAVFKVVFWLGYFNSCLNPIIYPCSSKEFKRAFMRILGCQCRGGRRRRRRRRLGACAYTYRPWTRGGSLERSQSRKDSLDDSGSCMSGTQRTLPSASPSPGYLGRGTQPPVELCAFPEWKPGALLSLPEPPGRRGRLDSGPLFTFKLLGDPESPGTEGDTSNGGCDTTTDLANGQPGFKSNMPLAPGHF
T1 sequence (P23944 whole entry): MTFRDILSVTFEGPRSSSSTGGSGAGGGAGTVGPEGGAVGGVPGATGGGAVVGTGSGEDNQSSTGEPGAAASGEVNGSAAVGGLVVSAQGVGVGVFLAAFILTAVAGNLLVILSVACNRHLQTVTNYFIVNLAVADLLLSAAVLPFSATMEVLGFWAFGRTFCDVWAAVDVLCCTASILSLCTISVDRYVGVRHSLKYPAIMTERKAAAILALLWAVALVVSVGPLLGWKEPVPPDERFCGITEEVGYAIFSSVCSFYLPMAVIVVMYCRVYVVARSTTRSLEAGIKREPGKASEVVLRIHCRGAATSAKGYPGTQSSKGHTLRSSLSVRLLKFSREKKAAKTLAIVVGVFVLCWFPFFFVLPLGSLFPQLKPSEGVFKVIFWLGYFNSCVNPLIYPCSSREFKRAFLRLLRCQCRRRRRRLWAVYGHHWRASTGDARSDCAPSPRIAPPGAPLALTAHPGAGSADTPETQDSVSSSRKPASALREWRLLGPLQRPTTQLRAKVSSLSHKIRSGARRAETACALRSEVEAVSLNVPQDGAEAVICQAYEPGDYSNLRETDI
T1 sequence (P43140 whole entry): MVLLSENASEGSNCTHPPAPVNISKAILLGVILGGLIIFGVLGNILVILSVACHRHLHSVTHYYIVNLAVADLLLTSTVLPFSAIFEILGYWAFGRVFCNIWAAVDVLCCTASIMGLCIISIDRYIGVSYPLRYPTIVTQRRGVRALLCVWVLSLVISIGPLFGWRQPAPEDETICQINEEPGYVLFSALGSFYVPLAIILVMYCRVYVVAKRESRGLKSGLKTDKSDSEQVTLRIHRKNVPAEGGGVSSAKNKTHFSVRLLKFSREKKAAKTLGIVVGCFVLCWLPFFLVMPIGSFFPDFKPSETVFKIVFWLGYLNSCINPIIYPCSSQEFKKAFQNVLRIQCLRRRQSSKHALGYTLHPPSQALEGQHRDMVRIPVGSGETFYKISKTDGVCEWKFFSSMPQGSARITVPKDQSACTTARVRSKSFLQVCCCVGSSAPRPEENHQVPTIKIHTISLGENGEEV
The experiment in a line: Displacement of [3H]prazosin from adrenoceptor alpha1 in Sprague-Dawley rat brain after 45 mins by scintillation counting. In a few lines:
(§1)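 Crude P2 membranes from male Sprague–Dawley rat brain (250–280 g), 0.2–0.3 mg protein. Radioligand 1 nM: [3H]2BFI for I2, [3H]prazosin for α1, [3H]RX821002 for α2. Non-specific binding defined by 10 µM BU224 (I2), 10 µM phenylephrine (α1) or 10 µM rauwolscine (α2). 11 concentrations from 0.01 nM to 100 µM, triplicate, 45 min at RT. Filtration and scintillation counting; Ki by Cheng–Prusoff.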
For orientation: Displacement assays read how much labelled ligand stays bound in the presence of the test substance.

For assay [2], the target named is T2, Adrenergic receptor alpha-2 (Rattus norvegicus, UniProt P22086+P19328+P22909).
T2 sequence (P22086 whole entry): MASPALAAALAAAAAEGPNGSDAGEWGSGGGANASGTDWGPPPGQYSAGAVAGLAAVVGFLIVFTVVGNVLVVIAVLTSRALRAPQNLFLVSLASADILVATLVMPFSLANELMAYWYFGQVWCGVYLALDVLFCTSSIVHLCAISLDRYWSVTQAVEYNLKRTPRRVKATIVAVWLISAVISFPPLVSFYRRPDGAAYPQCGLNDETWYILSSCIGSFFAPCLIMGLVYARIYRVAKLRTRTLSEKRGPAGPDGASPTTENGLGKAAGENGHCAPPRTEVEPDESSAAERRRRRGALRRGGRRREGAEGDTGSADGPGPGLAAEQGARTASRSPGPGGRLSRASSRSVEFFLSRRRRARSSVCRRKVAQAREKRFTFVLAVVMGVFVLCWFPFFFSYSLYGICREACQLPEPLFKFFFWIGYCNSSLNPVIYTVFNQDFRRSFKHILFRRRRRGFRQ
T2 sequence (P19328 whole entry): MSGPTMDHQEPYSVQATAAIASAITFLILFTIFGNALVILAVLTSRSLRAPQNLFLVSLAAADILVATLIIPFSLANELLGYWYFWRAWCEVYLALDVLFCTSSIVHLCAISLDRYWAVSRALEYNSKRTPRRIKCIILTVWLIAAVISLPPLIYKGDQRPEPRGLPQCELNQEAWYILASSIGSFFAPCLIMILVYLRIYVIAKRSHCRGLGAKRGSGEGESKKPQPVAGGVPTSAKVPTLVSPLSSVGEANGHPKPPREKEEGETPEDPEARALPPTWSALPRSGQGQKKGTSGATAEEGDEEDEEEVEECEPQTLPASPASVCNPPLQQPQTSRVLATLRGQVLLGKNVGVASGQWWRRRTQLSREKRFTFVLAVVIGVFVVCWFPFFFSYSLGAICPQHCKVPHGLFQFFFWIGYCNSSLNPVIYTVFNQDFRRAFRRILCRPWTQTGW
T2 sequence (P22909 whole entry): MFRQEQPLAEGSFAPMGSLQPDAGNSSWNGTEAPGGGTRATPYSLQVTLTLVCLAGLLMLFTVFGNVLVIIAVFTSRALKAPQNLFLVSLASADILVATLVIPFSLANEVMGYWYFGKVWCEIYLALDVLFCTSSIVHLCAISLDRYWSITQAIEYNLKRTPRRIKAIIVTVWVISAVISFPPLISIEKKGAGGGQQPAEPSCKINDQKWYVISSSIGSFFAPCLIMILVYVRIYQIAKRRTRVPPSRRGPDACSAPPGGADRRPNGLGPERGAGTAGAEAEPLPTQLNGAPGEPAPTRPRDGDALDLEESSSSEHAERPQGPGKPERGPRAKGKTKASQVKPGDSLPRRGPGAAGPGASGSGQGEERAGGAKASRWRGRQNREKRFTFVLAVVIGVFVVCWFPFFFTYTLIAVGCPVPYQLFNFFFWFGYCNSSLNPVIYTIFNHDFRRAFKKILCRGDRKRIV
As to the kind of experiment: Displacement of […] from adrenoceptor alpha2 in Sprague-Dawley rat brain membranes after 45 mins by scintillation counting. The class given is cell membranes, Membrane. In a few lines: as §1

A further assay concerns the target Nischarin (Rattus norvegicus, UniProt Q4G017). The experiment in a line: Displacement of [3H]clonidine from imidazoline I1 receptor in Sprague-Dawley rat kidney membranes after 45 mins by scintillation counting. The class given is cell membranes, Membrane. In a few lines: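 Crude P2 membranes from male Sprague–Dawley rat kidney, 0.2–0.5 mg protein. […] Specific binding defined by 10 µM rilmenidine. 11 concentrations from 0.01 to 100 µM, 50 mM Tris-HCl pH 7.4, 45 min at RT. Filtration and scintillation counting; IC50.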

A short description of assay [3]: Displacement of [3H]BFI from imidazoline I2 receptor in Sprague-Dawley rat brain membranes after 45 mins by scintillation counting. The class given is cell membranes, Membrane. In a few lines:
as §1

The species named for another assay is Rattus norvegicus. The experiment in a line: Displacement of [3H]BFI from imidazoline I2 in Sprague-Dawley rat brain membranes at 1 X 10^6 after 45 mins by scintillation counting. The assay is classed as cell membranes. To be noted: Membrane.
The target in assay [4] is T3, Alpha-2A adrenergic receptor (Homo sapiens) (UniProt P08913).
T3 sequence (whole entry): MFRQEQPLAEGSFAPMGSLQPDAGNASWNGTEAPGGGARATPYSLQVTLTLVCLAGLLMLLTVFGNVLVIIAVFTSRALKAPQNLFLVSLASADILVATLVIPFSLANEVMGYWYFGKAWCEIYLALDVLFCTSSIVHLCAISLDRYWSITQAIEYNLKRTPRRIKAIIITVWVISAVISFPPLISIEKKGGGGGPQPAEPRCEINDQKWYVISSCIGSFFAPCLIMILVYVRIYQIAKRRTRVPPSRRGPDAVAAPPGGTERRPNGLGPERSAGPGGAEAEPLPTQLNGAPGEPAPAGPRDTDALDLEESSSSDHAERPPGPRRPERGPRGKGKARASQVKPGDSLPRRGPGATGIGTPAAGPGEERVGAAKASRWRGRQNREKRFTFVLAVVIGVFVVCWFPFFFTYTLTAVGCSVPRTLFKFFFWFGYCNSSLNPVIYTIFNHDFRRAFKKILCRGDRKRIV
The experiment in a line: Agonist activity at human adrenoceptor alpha2A expressed in CHOK1 cells assessed as stimulation of agonist-induced [35S]GTPgammaS binding by scintillation counting assay relative to noradrenaline. The assay is classed as functional, cell-based. To be noted: CHO-K1. The essentials: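 Membranes from CHO-K1 cells stably expressing human α2A-adrenoceptor; 5 µg protein incubated with serial dilutions of agonist and 0.1 nM [35S]GTPγS in Tris buffer pH 7.4 with 1 µM GDP, MgCl2, NaCl, 30 min at RT. Filtered and counted by scintillation. EC50 and intrinsic activity relative to noradrenaline; means from 3 independent experiments.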
(In general: Binding of GTPγS marks nucleotide exchange on a G protein.)

Chain of Nischarin (Q4G017 whole entry): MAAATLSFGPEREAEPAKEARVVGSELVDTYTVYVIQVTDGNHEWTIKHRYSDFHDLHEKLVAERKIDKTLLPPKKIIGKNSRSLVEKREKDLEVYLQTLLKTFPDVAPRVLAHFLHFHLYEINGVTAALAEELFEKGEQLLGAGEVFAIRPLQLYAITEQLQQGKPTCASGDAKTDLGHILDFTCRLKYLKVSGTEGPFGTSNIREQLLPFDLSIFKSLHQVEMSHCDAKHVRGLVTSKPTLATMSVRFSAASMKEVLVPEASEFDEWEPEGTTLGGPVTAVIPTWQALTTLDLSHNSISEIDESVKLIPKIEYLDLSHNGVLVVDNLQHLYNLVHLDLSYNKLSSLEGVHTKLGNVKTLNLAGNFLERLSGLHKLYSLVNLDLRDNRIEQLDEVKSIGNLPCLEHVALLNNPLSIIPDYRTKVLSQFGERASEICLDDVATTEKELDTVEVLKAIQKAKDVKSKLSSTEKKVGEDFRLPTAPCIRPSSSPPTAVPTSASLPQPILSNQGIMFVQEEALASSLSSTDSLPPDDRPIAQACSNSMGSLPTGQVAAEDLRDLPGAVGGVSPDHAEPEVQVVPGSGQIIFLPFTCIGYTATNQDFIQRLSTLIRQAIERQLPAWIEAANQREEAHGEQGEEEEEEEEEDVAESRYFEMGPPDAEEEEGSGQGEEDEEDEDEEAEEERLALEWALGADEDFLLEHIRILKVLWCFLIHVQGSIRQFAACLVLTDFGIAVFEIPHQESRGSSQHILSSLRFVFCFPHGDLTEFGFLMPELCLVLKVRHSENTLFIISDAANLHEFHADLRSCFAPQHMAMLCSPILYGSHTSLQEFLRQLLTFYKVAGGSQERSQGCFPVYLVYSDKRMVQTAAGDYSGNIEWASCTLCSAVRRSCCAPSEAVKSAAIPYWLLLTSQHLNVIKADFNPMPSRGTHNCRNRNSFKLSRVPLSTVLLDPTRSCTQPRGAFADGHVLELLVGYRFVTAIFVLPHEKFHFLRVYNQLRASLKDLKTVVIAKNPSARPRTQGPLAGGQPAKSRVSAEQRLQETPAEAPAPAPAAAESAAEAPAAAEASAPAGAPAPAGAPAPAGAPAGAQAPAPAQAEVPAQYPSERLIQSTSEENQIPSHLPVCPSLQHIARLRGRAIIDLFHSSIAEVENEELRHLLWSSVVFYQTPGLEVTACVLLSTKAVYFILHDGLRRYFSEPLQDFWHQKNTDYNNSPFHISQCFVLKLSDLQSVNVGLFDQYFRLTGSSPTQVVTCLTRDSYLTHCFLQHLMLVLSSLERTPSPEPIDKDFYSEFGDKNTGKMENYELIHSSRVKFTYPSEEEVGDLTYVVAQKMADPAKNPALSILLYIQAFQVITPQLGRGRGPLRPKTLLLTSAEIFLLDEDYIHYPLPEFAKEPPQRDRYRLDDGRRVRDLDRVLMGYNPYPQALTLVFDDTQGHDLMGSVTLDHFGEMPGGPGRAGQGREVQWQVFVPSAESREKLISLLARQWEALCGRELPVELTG

Turning to `Cc1cc2ncn(CC3=NCCN3)c2cc1C.Cl.Cl`, the Ki in assay [1] came to 1.5 µM; in assay [2], 2.26 µM; in assay [3] it was 28 µM. The half-maximal inhibitory concentration (IC50) at Nischarin was determined as 74 µM.
The corresponding values for `Cc1ccc2c(cnn2CC2=NCCN2)c1.Cl.Cl` are 0.363 µM, 0.268 µM, 0.022 µM and 45.4 µM.
Consider `Cc1cc2nnn(CC3=NCCN3)c2cc1C.Cl.Cl`, for which the Ki turned out to be 8.04 µM in assay [1], 1.56 µM in assay [2] and 26.3 µM in assay [3]. Further, the IC50 on Nischarin was found to be 16.8 µM.
As to `Cc1cccc2c1cnn2CC1=NCCN1.Cl`, the Ki in assay [1] was 0.409 µM; in assay [2] it was 0.197 µM; in assay [3], 0.116 µM. The same compound registered an IC50 on Nischarin of 12.9 µM.
The corresponding values for `COc1cccc2c1cnn2CC1=NCCN1.Cl.Cl` are 1.67 µM, 0.305 µM, 0.382 µM and 32.9 µM.
For `CCc1nc2ccccc2n1CC1=NCCN1.Cl.Cl`, the Ki is 5.5 µM in assay [1], 5 µM in assay [2] and 34.1 µM in assay [3]. At Nischarin, this compound had an IC50 of 44.2 µM.
The corresponding values for `Cc1nn(CC2=NCCN2)c2ccccc12.Cl.Cl` are 0.095 µM, 0.435 µM, 0.359 µM and 21.3 µM.
Regarding `Cc1nc2ccccc2n1CC1=NCCN1.Cl.Cl`, the result in the assay listed under Rattus norvegicus was inactive. Moreover, the Ki in assay [1] turned out to be 1.29 µM; in assay [2], 1.02 µM. This compound displayed an IC50 on Nischarin of 9.39 µM.
In the case of `Cl.Clc1cccc2c1cnn2CC1=NCCN1`, the inhibition constant Ki in assay [1] is 0.187 µM; in assay [2], 0.13 µM; in assay [3], 2.85 µM. This compound yielded a half-maximal inhibitory concentration (IC50) at Nischarin of 5.15 µM.
For `Cc1cccc2c1ncn2CC1=NCCN1.Cl.Cl`, the values for the Ki in assay [1], in assay [2] and in assay [3] were 1.5 µM, 0.273 µM and 24.4 µM, respectively. This compound also yielded an IC50 at Nischarin of 77.7 µM.
Consider `Cl.Fc1cccc2cnn(CC3=NCCN3)c12`, for which the results for the Ki in assay [1], in assay [2] and in assay [3] were 0.107 µM, 0.0126 µM and 0.156 µM, respectively. In addition, the IC50 on Nischarin was 16.4 µM.
In the same order, the values of `Cl.c1ccc2c(c1)nnn2CC1=NCCN1` are 1.34 µM, 5.11 µM, 0.81 µM and 56.8 µM.
`CCc1nc2cc(C)c(C)cc2n1CC1=NCCN1.Cl.Cl`: the Ki in assay [1] was determined as 12.9 µM; in assay [2], 7.41 µM; in assay [3], 0.081 µM. Further, the IC50 on Nischarin came out at 93.3 µM.
For `NC[C@H](O)c1ccc(O)c(O)c1`, in assay [4], the Emax stood at 100%.
Turning to `Cc1cc2nn(CC3=NCCN3)nc2cc1C.Cl.Cl`, the Ki is 6.07 µM in assay [1], 1.32 µM in assay [2] and 0.233 µM in assay [3]. Further, the IC50 on Nischarin was found to be 0.646 µM.
Take `Cl.Cl.c1ccc(-c2nc3ccccc3n2CC2=NCCN2)cc1`: the result in the assay listed under Rattus norvegicus was inactive. In addition, the Ki in assay [1] was determined as 1.11 µM; in assay [2] it was 7.44 µM. At Nischarin, this compound gave an IC50 of 28.1 µM.
For `Cc1cccc2nn(CC3=NCCN3)nc12.Cl.Cl`, the inhibitory constant (Ki) in assay [1] was 1.54 µM; in assay [2], 0.499 µM; in assay [3], 0.078 µM. In addition, at Nischarin, the IC50 stood at 48.8 µM.
In the same order, the values of `Cl.Cl.c1ccc2c(c1)ncn2CC1=NCCN1` are 0.929 µM, 3.25 µM, 6.1 µM and 43.9 µM.
